Measured values published in article PMC10824272 (Biomedicine & pharmacotherapy = Biomedecine & …, 2023).
“Also recorded” adds a separate entry of the source.

Assays:
[1] = Metabolic stability, phase I; format: in vitro ADME, human; conditions: HLM, phase I metabolism, 60 min
Outline: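 Phase I stability in human liver microsomes (20 mg/ml stock), 100 mM potassium phosphate pH 7.4, 10 mM MgCl2, 2 mM NADPH. Mix pre-incubated 10 min at 37 °C. Output is percent parent remaining per time point. Elimination rate constant taken from first-order plot of ln area ratio versus time.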

[2] = Plasma pharmacokinetics in mice; format: in vivo
Outline: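 I-6 given as a single 1 mg/kg intravenous dose to C57BL6 mice (n=5), with serial blood sampling. PDS-0330 given at 5 mg/kg by oral gavage or IP, with ~100 μl blood drawn from the maxillary vein at 5, 15, 30 min and 1, 2, 4, 6, 8, 24 h. Plasma levels in ng/ml; non-compartmental parameters.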

SW480 cells = experiment: Cell viability; format: cell-based, human; conditions: even at 25μM
HCT116 cells [3] = experiment: Anoikis-induced apoptosis assay; format: cell-based, human; conditions: claudin-1 deficient HCT116
[4] = target: T1, claudin-1/Src association (Homo sapiens, UniProt O95832); experiment: Proximity ligation assay; format: cell-based
T1 sequence (O95832 1-211): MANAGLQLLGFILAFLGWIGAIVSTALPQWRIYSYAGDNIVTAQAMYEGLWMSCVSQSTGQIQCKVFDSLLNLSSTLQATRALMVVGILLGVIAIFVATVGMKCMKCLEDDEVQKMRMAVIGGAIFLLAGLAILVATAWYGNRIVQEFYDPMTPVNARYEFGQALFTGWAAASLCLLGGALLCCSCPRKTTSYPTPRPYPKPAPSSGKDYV

SW480^cld1 cells [5] = experiment: Transwell matrigel invasion assay; format: cell-based, human; conditions: I-6; claudin-1 overexpressed SW480^cld1
SW480^cld2 cells = experiment: Cell viability; format: cell-based, human; conditions: 25 & 50μM
Outline: (§1)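 Cells maintained in RPMI plus 10% FBS. Viability read with PrestoBlue reagent per kit protocol after 72 h exposure to test compound.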

HCT116 cells [6] = experiment: Cell viability; format: cell-based, human; conditions: 25 & 50μM
Outline: as §1

[7] = tested on: SW480^cld1 xenograft tumor; experiment: Subcutaneous xenograft tumor study; format: in vivo, athymic nude mice
Outline: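 Cells implanted subcutaneously in athymic nude mice, n = 5 per group, vehicle controls. For SW480cld1 with I-6, once-weekly dosing started 10 days after implantation, once tumors were palpable, for two weeks. Caliper volume over time, formula […]. Ki67 and cleaved PARP by IHC. Behavior and body weight monitored.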

HCT116 cells [8] = experiment: Transwell matrigel invasion assay; format: cell-based, human; conditions: I-6; claudin-1 deficient HCT116
[9] = tested on: colon tumoroids from APC^min/+ / claudin-1 mice; experiment: Tumoroid culture apoptosis; format: cell-based
Outline: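 Colon tumors from APCmin/+/claudin-1 mice washed in ice-cold PBS and digested with collagenase-containing buffer. Single cells pelleted at 200 x g for 3 min, embedded in Matrigel and plated as tumoroids. Tumoroids exposed to test compound alone or with 5 μM 5-FU, then scored for apoptosis.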

SW620 cells [10] = experiment: Transwell matrigel invasion assay; format: cell-based, human; conditions: I-6; claudin-1 overexpressed SW620
SW620 cells [11] = experiment: Cell viability; format: cell-based, human
Outline: (§2)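 Claudin-1-overexpressing SW480cld1 and SW620 cells grown in RPMI with 10% FBS and exposed for 72 hours to a range of test compound concentrations. Viability measured by PrestoBlue reagent. EC50 calculated from the concentration–viability data.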

[12] = Tissue bio-distribution in mice; format: in vivo; conditions: both, mouse, liver, po, 5 mg/kg
SW480^cld1 cells [13] = experiment: Anoikis-induced apoptosis assay; format: cell-based
Outline: (§3)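 Anoikis induced by plating cells on poly-HEMA-coated culture plates. Apoptosis quantified with a cell death detection ELISA. Parental lines were cultured in RPMI with 10% FBS. Claudin-1-overexpressing SW480 and claudin-1-knockdown SW620 derivatives were used.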

[14] = tested on: pSrc, pAkt, Bcl2, Bcl-xL, survivin, cleaved PARP in SW620 and SW480^cld1 cells; experiment: Immunoblotting of signaling and apoptosis markers; format: cell-based, human; conditions: I-6, SW480^cld1 cells
Outline: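 Treated cells (vehicle or 12.5 and 25 μM) lysed. 10–30 μg protein per lane resolved by SDS-PAGE and immunoblotted, with enhanced chemiluminescence detection on film. Antibodies included p-Src (Tyr416), pAkt and total Akt, with GAPDH or β-actin as loading reference.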

SW480^cld1 cells [15] = experiment: Cell viability; format: cell-based, human
Outline: as §2

SW620^1C cells = experiment: Anoikis-induced apoptosis assay; format: cell-based, human; conditions: claudin-1 knockdown SW620^1C
Outline: as §3

SW620 cells [16] = experiment: Anoikis-induced apoptosis assay; format: cell-based
[17] = I-6 1mg/kg intravenous, mice, plasma, 1 mg/kg
[18] = both, C57BL6, mouse, plasma, iv, 1 mg/kg

Which results are given for `COc1cc2ccccc2cc1C(=O)NC(=S)Nc1ccc(-c2nc3ccccc3[nH]2)cc1` [I-6, N-((4-(1H-benzo[d]imidazol-2-yl)phenyl)carbamothioyl)-3-methoxy-2-naphthamide]?
drug remaining after 60 min [1]: 49%; time up to which detectable in plasma ([2]; I-6 1mg/kg intravenous, mice): up to 24 h; AUC0- ∞ [2, 17]: 1207.1 ± 35.6 ng·h/mL; C0 [2, 17]: 798.3 ± 277.2 ng/mL; time of plasma peak concentration ([2]; I-6 oral 5mg/kg, mice): 2 h; AUC(0-t) [2, 18]: 1140 ± 59.6 ng·h/mL; MRT [2, 18]: 5.6 ± 1.2 h; half-life [2, 18]: 420 ± 96 min; AUC(0-inf) ([2]; both, C57BL6, mouse, plasma, iv, 1 mg/kg, AUC0- ∞, I-6 1mg/kg intravenous, mice): 1140 ng·h/mL; C0 ([2]; both, C57BL6, mouse, plasma, iv, 1 mg/kg, C0, I-6 1mg/kg intravenous, mice): 798 ng/mL; Vd ([2]; both, C57BL6, mouse, plasma, iv, 1 mg/kg, Vd, I-6 1mg/kg intravenous, mice): 8.4 ± 2.1 L/kg; Vd ([2]; both, C57BL6, mouse, plasma, iv, 1 mg/kg, Vss, I-6 1mg/kg intravenous, mice): 4.7 ± 1.1 L/kg; Cmax ([2]; both, mouse, plasma, po, 5 mg/kg): 2.8 ng/mL; impact on SW480 cells (SW480 cells): no significant impact; resistance to anoikis (HCT116 cells [3]): no effect; association of claudin-1 with Src [4]: significantly interferes; invasion (SW480^cld1 cells [5]): suppresses invasion; cell viability (SW480^cld2 cells): no significant impact; cell viability (HCT116 cells [6]): no significant impact; Ki67 expression in tumors (IHC) ([7]; I-6 10 mg/kg): significantly inhibited; cleaved PARP in tumors (IHC) ([7]; I-6 10 mg/kg): significantly increased; tumor volume and weight at necropsy ([7]; I-6 10 mg/kg once/week, vs vehicle): significantly reduced; effect with 5-FU on development of xenograft tumor ([7]; co-treatment with 5-FU, nude mice): synergistic effect; mouse behavior or weight ([7]; during I-6 / 5-FU xenograft studies): no obvious changes; invasion (HCT116 cells [8]): no effect; effect with 5-FU on induction of apoptosis in tumoroids ([9]; I-6 25μM with 5-FU 5μM): synergistic effect; rate of apoptosis in tumoroids ([9]; I-6 25μM, 48 hours): significantly increased; invasion (SW620 cells [10]): suppresses invasion; cell viability (SW620 cells [11]; 25 & 50μM, P<0.001): significantly decreases cell viability; EC50 (SW620 cells [11]; Homo sapiens, SW-620, 72 h, read-out: EC50, cell viability): 24.8 µM; concentration at 24 h [12]: 65 ng/g; resistance to anoikis (SW480^cld1 cells [13]; claudin-1 overexpressed SW480^cld1): dramatically inhibits anoikis resistance; also recorded: inhibition of resistance to anoikis; effect with 5-FU on anoikis resistance (SW480^cld1 cells [13]; co-treatment with 5-FU): synergistic effect; Src phosphorylation [14]: significantly interferes; cell viability (SW480^cld1 cells [15]; 25 & 50μM, P<0.001): significantly decreases cell viability; EC50 (SW480^cld1 cells [15]; Homo sapiens, 72 h, read-out: EC50, cell viability): 28.4 µM; effect with 5-FU on cell growth (SW480^cld1 cells [15]; I-6 0.625μM-20μM with 5-FU 5μM): synergistic effect; resistance to anoikis (SW620^1C cells): no effect; resistance to anoikis (SW620 cells [16]; claudin-1 overexpressed SW620): inhibition of resistance to anoikis; effect with 5-FU on anoikis resistance (SW620 cells [16]; co-treatment with 5-FU): synergistic effect
